Measured values as given in ChEMBL document CHEMBL1148693, “Expeditious and convenient synthesis of pregnanes and its glycosides as potential anti-dyslipidemic and anti-oxidant agents” (2007).

Tests used:
Format in all cases: functional
[1] = tested on: Rattus norvegicus; experiment: Decrease in total cholesterol level in WR-1339-induced hyperlipidemic rat plasma at 400 mg/kg, po; parameters: scale not given: the % may be the effect or the level left
In short: (§1)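 Male adult Charles Foster rats (200–225 g), six per group. Triton WR-1339 400 mg/kg b.w. ip; treatment suspended in water with 0.2% w/v gum acacia, given po at the same time; diet withdrawn. Vehicle controls were included. After 18 h, under thiopentone anaesthesia, retro-orbital blood was collected into EDTA. Plasma was diluted 1:3 in saline and assayed enzymatically on an autoanalyzer. Percent change vs triton-only group, Student's t-test.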

[2] = tested on: Rattus norvegicus; experiment: Decrease in phospholipid level in WR-1339-induced hyperlipidemic rat plasma at 400 mg/kg, po; parameters: scale not given: the % may be the effect or the level left; in short: as §1
[3] = tested on: Rattus norvegicus; experiment: Decrease in triglyceride level in WR-1339-induced hyperlipidemic rat plasma at 400 mg/kg, po; parameters: scale not given: the % may be the effect or the level left; in short: as §1
[4] = Superoxide radical scavenging activity assessed by measuring formazone produced at 400 ug/kg; conditions: in the assay text read “400 ug/ml” for “400 ug/kg”
In short: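 Superoxide generated enzymatically with xanthine ([…]), xanthine oxidase (0.04 U) and nitroblue tetrazolium, in 100 mM phosphate buffer, pH 8.2. Samples were sonicated in buffer and added at […], 37 °C for 30 min. Stopped with 0.5 mL glacial acetic acid; formazan read at 560 nm. Percent inhibition from ε 7.2×10³ M⁻¹cm⁻¹.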

[5] = Hydroxy radical scavenging activity assessed by measuring malondialdehyde produced at 400 ug/kg by thiobarbituric acid method; conditions: in the assay text read “400 ug/ml” for “400 ug/kg”
In short: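 Non-enzymic hydroxyl-radical generation: deoxyribose 2.8 mM, FeSO4 2 mM, sodium ascorbate 2.0 mM and H2O2 2.8 mM in 50 mM KH2PO4, pH 7.4. Run with or without test compound at […], 37 °C for 90 min. Compared with compound-free reaction by Student's t-test.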

[6] = tested on: Rattus norvegicus; experiment: Decrease in triglyceride level in WR-1339-induced hyperlipidemic rat plasma at 100 mg/kg, po; parameters: scale not given: the % may be the effect or the level left; in short: as §1
[7] = tested on: Rattus norvegicus; experiment: Decrease in total cholesterol level in WR-1339-induced hyperlipidemic rat plasma at 100 mg/kg, po; parameters: scale not given: the % may be the effect or the level left; in short: as §1
[8] = tested on: Rattus norvegicus; experiment: Decrease in phospholipid level in WR-1339-induced hyperlipidemic rat plasma at 100 mg/kg, po; parameters: scale not given: the % may be the effect or the level left; in short: as §1

SMILES	Activity [1] [%]	Activity [2] [%]	Activity [3] [%]	Activity [4] [nmol/min]	Activity [5] [nmol/h]	Activity [6] [%]	Activity [7] [%]	Activity [8] [%]
CC(=O)C1=CC[C@H]2[C@@H]3CC=C4C[C@@H](OC(=O)c5ccccc5Cl)CC[C@]4(C)[C@H]3CC[C@]12C	-21	-17	-14	14.33	35.01	–	–	–
CC(=O)OC[C@H]1O[C@H](OCCO[C@@H]2C[C@H]3[C@@H]4CC=C5C[C@@H](O)CC[C@]5(C)[C@H]4CC[C@]3(C)[C@H]2C(C)=O)[C@@H](OC(C)=O)[C@@H](OC(C)=O)[C@@H]1OC(C)=O	–	–	–	13.22	35.05	–	–	–
CC(=O)OCCO[C@@H]1C[C@H]2[C@@H]3CC=C4C[C@@H](OC(C)=O)CC[C@]4(C)[C@H]3CC[C@]2(C)[C@H]1C(C)=O	-13	-13	-16	21.5	41.5	–	–	–
C[C@H](O)[C@H]1[C@H](OCCO)C[C@H]2[C@@H]3CC=C4C[C@@H](O)CC[C@]4(C)[C@H]3CC[C@]12C	-23	-25	-26	9.33	31.09	–	–	–
CC(=O)OCCO[C@@H]1C[C@H]2[C@@H]3CC=C4C[C@@H](OC(C)=O)CC[C@]4(C)[C@H]3CC[C@]2(C)[C@H]1[C@H](C)OC(C)=O	-18	-14	-13	12.63	33.9	–	–	–
C/C(=N\OCCCCCBr)C1=CC[C@H]2[C@@H]3CC=C4C[C@@H](O)CC[C@]4(C)[C@H]3CC[C@]12C	-4	-5	-5	15.33	38.52	–	–	–
CC(=O)C1=CC[C@H]2[C@@H]3CC=C4C[C@@H](OC(=O)c5ccc(Cl)cc5)CC[C@]4(C)[C@H]3CC[C@]12C	-27	-27	-25	11.1	27.16	–	–	–
CC(=O)O[C@@H]1[C@@H](OC(C)=O)[C@H](C)O[C@@H](OCCO[C@@H]2C[C@H]3[C@@H]4CC=C5C[C@@H](O)CC[C@]5(C)[C@H]4CC[C@]3(C)[C@H]2C(C)=O)[C@@H]1OC(C)=O	–	–	–	12.8	39.02	–	–	–
CC(=O)[C@H]1[C@H](OCCO)C[C@H]2[C@@H]3CC=C4C[C@@H](O)CC[C@]4(C)[C@H]3CC[C@@]21C	-13	-8	-11	7.83	36.12	–	–	–
Cc1ccc(C)c(OCCCC(C)(C)C(=O)O)c1 [GEMFIBROZIL]	–	–	–	–	–	-32	-37	-36
